The values that follow come from ChEMBL document CHEMBL4373711, “Development of 3,5-Dinitrophenyl-Containing 1,2,4-Triazoles and Their Trifluoromethyl Analogues as Highly Efficient Antitubercular Agents Inhibiting Decaprenylphosphoryl-β-d-ribofuranose 2'-Oxidase” (J Med Chem, 2019).

Values after ≈ are worked out from the molar mass of the structure shown.

For experiment [1], the system named is Mycobacterium tuberculosis. As to the kind of experiment: Antimycobacterial activity against multi-drug resistant Mycobacterium tuberculosis Praha 1 after 14 days. The settings on record: for MIC99: Praha 1, 336 h. In kind it is functional. The method in brief:
(§1)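 M. tuberculosis strains (H37Rv and clinical MDR/XDR isolates) tested by microdilution in Šula's semisynthetic medium. Compounds were dissolved in DMSO and tested at 32 to 0.03 µM in twofold steps. Inoculum was a 1.0 McFarland suspension diluted 10-3. Plates were incubated at 37 °C and read at 14 and 21 days.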

In experiment [2] the test system is Mycobacterium tuberculosis. As to the kind of experiment: Antimycobacterial activity against multi-drug resistant Mycobacterium tuberculosis Praha 1 after 21 days. The note with it: Praha 1, 504 h. In kind it is functional. The procedure, abridged:
as §1

In experiment [3] the test system is Mycobacterium tuberculosis. Nature of the experiment: Antimycobacterial activity against multi-drug resistant Mycobacterium tuberculosis Praha 4 after 14 days. The note with it: Praha 4, 336 h.
In experiment [4] the test system is Mycobacterium tuberculosis. Nature of the experiment: Antimycobacterial activity against multi-drug resistant Mycobacterium tuberculosis Praha 4 after 21 days. In kind it is functional. The settings on record: Praha 4, 504 h. The method in brief: as §1
Experiment [5] deals with Mycobacterium tuberculosis. Nature of the experiment: Antimycobacterial activity against multi-drug resistant Mycobacterium tuberculosis 9449/2007 after 21 days. In kind it is functional. The note with it: for MIC99: 9449/2007, 504 h. The method in brief:
as §1

For experiment [6], the system named is Mycobacterium tuberculosis. Nature of the experiment: Antimycobacterial activity against multi-drug resistant Mycobacterium tuberculosis 9449/2007 after 14 days. In kind it is functional. The note with it: 9449/2007, 336 h. The procedure, abridged: as §1
The subject of experiment [7] is Mycobacterium tuberculosis. As to the kind of experiment: Antimycobacterial activity against multi-drug resistant Mycobacterium tuberculosis 234/2005 after 21 days. The settings on record: 234/2005, 504 h. It is filed as functional. The method in brief:
as §1

In experiment [8] the test system is Mycobacterium tuberculosis. As to the kind of experiment: Antimycobacterial activity against multi-drug resistant Mycobacterium tuberculosis 7357/1998 after 21 days. It is filed as functional. The note with it: for MIC99: 7357/1998, 504 h. The procedure, abridged:
as §1

Experiment [9] has as its system Mycobacterium tuberculosis. As to the kind of experiment: Antimycobacterial activity against multi-drug resistant Mycobacterium tuberculosis 7357/1998 after 14 days. The settings on record: 7357/1998, 336 h. In kind it is functional. The procedure, abridged:
as §1

The subject of experiment [10] is Mycobacterium tuberculosis. As to the kind of experiment: Antimycobacterial activity against multi-drug resistant Mycobacterium tuberculosis 8666/2010 after 14 days. In kind it is functional. The note with it: for MIC99: 8666/2010, 336 h. The method in brief: as §1
Experiment [11] relates to Mycobacterium tuberculosis. Nature of the experiment: Antimycobacterial activity against multi-drug resistant Mycobacterium tuberculosis 8666/2010 after 21 days. It is filed as functional. The settings on record: 8666/2010, 504 h. The procedure, abridged:
as §1

For experiment [12], the system named is Mycobacterium tuberculosis. Nature of the experiment: microbe, parasite or virus in culture. The settings on record: 234/2005, 336 h.

Turning to `CCCSc1nnc(-c2cc([N+](=O)[O-])cc([N+](=O)[O-])c2)n1Cc1ccccc1`, the MIC99 in [1] amounted to 0.125 µM (≈ 0.0499 µg/mL); in experiment [2] it was 0.125 µM (≈ 0.0499 µg/mL); in experiment [3] it was 0.125 µM (≈ 0.0499 µg/mL); in experiment [4] it was 0.125 µM (≈ 0.0499 µg/mL); in experiment [5], 0.06 µM (≈ 0.024 µg/mL); in [6], 0.125 µM (≈ 0.0499 µg/mL). Moreover, the MIC99 in [7] stood at 0.125 µM (≈ 0.0499 µg/mL); in experiment [8], 0.06 µM (≈ 0.024 µg/mL); in experiment [9], 0.125 µM (≈ 0.0499 µg/mL); in experiment [10], 0.06 µM (≈ 0.024 µg/mL); in experiment [11], 0.125 µM (≈ 0.0499 µg/mL); in experiment [12], 0.06 µM (≈ 0.024 µg/mL).

As to `O=[N+]([O-])c1cc(-c2nnc(SCc3ccc(Br)cc3)n2Cc2ccccc2)cc([N+](=O)[O-])c1`, the MIC99 was 0.125 µM (≈ 0.0658 µg/mL) in [1]; 0.25 µM (≈ 0.132 µg/mL) in experiment [2]; 0.125 µM (≈ 0.0658 µg/mL) in experiment [3]; 0.25 µM (≈ 0.132 µg/mL) in experiment [4]; 0.125 µM (≈ 0.0658 µg/mL) in experiment [5]; 0.25 µM (≈ 0.132 µg/mL) in experiment [6]. Further, the MIC99 turned out to be 0.25 µM (≈ 0.132 µg/mL) in experiment [7]; 0.125 µM (≈ 0.0658 µg/mL) in experiment [8]; 0.25 µM (≈ 0.132 µg/mL) in experiment [9]; 0.25 µM (≈ 0.132 µg/mL) in experiment [10]; 0.25 µM (≈ 0.132 µg/mL) in [11]; 0.125 µM (≈ 0.0658 µg/mL) in [12].

Consider `CO[C@H]1/C=C/O[C@@]2(C)Oc3c(C)c(O)c4c(O)c(c(/C=N/N5CCN(C)CC5)c(O)c4c3C2=O)NC(=O)/C(C)=C\C=C\[C@H](C)[C@H](O)[C@@H](C)[C@@H](O)[C@@H](C)[C@H](OC(C)=O)[C@@H]1C` [RIFAMPIN], for which the MIC99 in experiment [1], in experiment [3], in experiment [5], in experiment [8], in experiment [10] and in experiment [12] was > 8 µM throughout.

Turning to `O=[N+]([O-])c1cc(-c2nnc(SCc3ccccc3)n2Cc2ccccc2)cc([N+](=O)[O-])c1`, the MIC99 in experiment [1], in [2], in [3], in experiment [4], in experiment [5] and in experiment [6] was 0.03 µM (≈ 0.0134 µg/mL) each time. Moreover, the MIC99 in experiment [7], in experiment [8], in experiment [9], in experiment [10], in experiment [11] and in experiment [12] was 0.03 µM (≈ 0.0134 µg/mL) throughout.

For `COc1ccc(CSc2nnc(-c3cc([N+](=O)[O-])cc([N+](=O)[O-])c3)n2Cc2ccccc2)cc1`, the MIC99 in [1], in experiment [2], in experiment [3], in experiment [4], in [5] and in experiment [6] was 0.03 µM (≈ 0.0143 µg/mL) throughout. For the same compound, the MIC99 in experiment [7], in experiment [8], in experiment [9], in [10], in experiment [11] and in [12] was 0.03 µM (≈ 0.0143 µg/mL) in each case.

For `O=[N+]([O-])c1cc(CSc2nnc(-c3ccc(Br)cc3)n2Cc2ccccc2)cc([N+](=O)[O-])c1`, the MIC99 was 2 µM (≈ 1.05 µg/mL) in experiment [1]; 4 µM (≈ 2.11 µg/mL) in experiment [2]; 2 µM (≈ 1.05 µg/mL) in experiment [3]; 4 µM (≈ 2.11 µg/mL) in experiment [4]; 2 µM (≈ 1.05 µg/mL) in experiment [5]; 4 µM (≈ 2.11 µg/mL) in [6]. The MIC99 stood at 4 µM (≈ 2.11 µg/mL) in experiment [7]; 2 µM (≈ 1.05 µg/mL) in experiment [8]; 4 µM (≈ 2.11 µg/mL) in [9]; 2 µM (≈ 1.05 µg/mL) in [10]; 4 µM (≈ 2.11 µg/mL) in [11]; 4 µM (≈ 2.11 µg/mL) in experiment [12].

As to `CCCCCCn1c(SCc2cc([N+](=O)[O-])cc([N+](=O)[O-])c2)nnc1-c1ccccc1`, the MIC99 in [1] stood at 1 µM (≈ 0.442 µg/mL); in experiment [2], 2 µM (≈ 0.883 µg/mL); in experiment [3] it was 2 µM (≈ 0.883 µg/mL); in experiment [4] it was 4 µM (≈ 1.77 µg/mL); in experiment [5] it was 1 µM (≈ 0.442 µg/mL); in experiment [6], 2 µM (≈ 0.883 µg/mL). Besides, the MIC99 is 2 µM (≈ 0.883 µg/mL) in experiment [7]; 1 µM (≈ 0.442 µg/mL) in experiment [8]; 2 µM (≈ 0.883 µg/mL) in experiment [9]; 1 µM (≈ 0.442 µg/mL) in [10]; 2 µM (≈ 0.883 µg/mL) in experiment [11]; 2 µM (≈ 0.883 µg/mL) in experiment [12].

As for `CCn1c(SCc2ccccc2)nnc1-c1cc([N+](=O)[O-])cc([N+](=O)[O-])c1`, the MIC99 in [1], in experiment [2], in [3], in experiment [4], in experiment [5] and in experiment [6] was 0.03 µM (≈ 0.0116 µg/mL) in each case. Also, the MIC99 in [7], in experiment [8], in [9], in [10], in experiment [11] and in experiment [12] was 0.03 µM (≈ 0.0116 µg/mL) each time.

`O=[N+]([O-])c1cc(-c2nnc(SCc3ccc(Cl)c(Cl)c3)n2Cc2ccccc2)cc(C(F)(F)F)c1`: the MIC99 in [1], in experiment [2], in experiment [3], in experiment [4], in [5] and in experiment [6] was 2 µM (≈ 1.08 µg/mL) in each case. The MIC99 in experiment [7], in [8], in experiment [9], in experiment [10], in [11] and in [12] was 2 µM (≈ 1.08 µg/mL) each time.

As to `O=[N+]([O-])c1cc(CSc2nnc(C3CCCCC3)n2Cc2ccccc2)cc(C(F)(F)F)c1`, the MIC99 in experiment [1], in [2], in [3], in experiment [4], in [5] and in experiment [6] was 16 µM (≈ 7.62 µg/mL) in each case. Further, the MIC99 in experiment [7], in [8], in experiment [9], in experiment [10], in experiment [11] and in experiment [12] was 16 µM (≈ 7.62 µg/mL) each time.

On to `Cn1c(SCc2ccccc2)nnc1-c1cc([N+](=O)[O-])cc([N+](=O)[O-])c1`, for which the MIC99 in [1], in experiment [2], in experiment [3], in [4], in [5] and in experiment [6] was 0.03 µM (≈ 0.0111 µg/mL) in each case. Moreover, the MIC99 in experiment [7], in experiment [8], in experiment [9], in experiment [10], in [11] and in experiment [12] was 0.03 µM (≈ 0.0111 µg/mL) in each case.

In the case of `O=[N+]([O-])c1cc(CSc2nnc(-c3ccccc3)n2Cc2ccccc2)cc([N+](=O)[O-])c1`, the MIC99 in experiment [1] was 2 µM (≈ 0.895 µg/mL); in [2] it was 4 µM (≈ 1.79 µg/mL); in experiment [3], 2 µM (≈ 0.895 µg/mL); in experiment [4], 4 µM (≈ 1.79 µg/mL); in [5], 4 µM (≈ 1.79 µg/mL); in experiment [6] it was 4 µM (≈ 1.79 µg/mL). Besides, the MIC99 in experiment [7] was found to be 4 µM (≈ 1.79 µg/mL); in experiment [8], 2 µM (≈ 0.895 µg/mL); in experiment [9], 4 µM (≈ 1.79 µg/mL); in experiment [10], 2 µM (≈ 0.895 µg/mL); in experiment [11], 4 µM (≈ 1.79 µg/mL); in [12], 4 µM (≈ 1.79 µg/mL).

Regarding `CC1COc2c(N3CCN(C)CC3)c(F)cc3c(=O)c(C(=O)O)cn1c23` (configuration not stated) [OFLOXACIN], the MIC99 in [3] was > 16 µM.

`CN[C@@H]1[C@H](O[C@H]2[C@H](O[C@H]3[C@H](O)[C@@H](O)[C@H](N=C(N)N)[C@@H](O)[C@@H]3N=C(N)N)O[C@@H](C)[C@]2(O)C=O)O[C@@H](CO)[C@H](O)[C@H]1O` [STREPTOMYCIN]: the MIC99 in experiment [3], in [5], in experiment [8] and in [10] was > 32 µM each time.

On to GENTAMICIN, for which the MIC>99 in [1] is 1 µM; in [5] it was 1 µM; in experiment [8], 1 µM; in experiment [10], 2 µM.
